Experimental data: paper PMC4716659 (European journal of medicinal chemistry, 2015)
≈ marks a conversion by molar mass, not a printed value. Entries after “also recorded” stand apart in the source; their conditions may differ.

Experiments:
S. aureus VRS5 (VRSA) [1] = experiment: MIC, broth microdilution; type: cell-based, Staphylococcus aureus; details: Staphylococcus aureus, VRSA
two VISA isolates = experiment: MIC against VISA isolates; type: cell-based; details: Staphylococcus aureus
S. aureus VRS1 (VRSA) [2] = experiment: MIC, broth microdilution; type: cell-based, Staphylococcus aureus; details: Staphylococcus aureus, VRSA
S. aureus NRS194 (MRSA) [3] = experiment: MBC, plating onto TSA; type: cell-based, Staphylococcus aureus; details: Staphylococcus aureus, MRSA|NRS194
S. aureus NRS194 (MRSA) [4] = experiment: MIC, broth microdilution; type: cell-based, Staphylococcus aureus; details: Staphylococcus aureus, MRSA|NRS194
S. aureus VRS1 (VRSA) [5] = experiment: MBC, plating onto TSA; type: cell-based, Staphylococcus aureus; details: Staphylococcus aureus, VRSA
MRSA USA300 = experiment: Time-kill analysis; type: cell-based, Staphylococcus aureus; details: MRSA USA300, 3 × MIC, 37 °C
How it was run: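 Late-log-phase cells diluted to ~1 × 10^8 CFU/mL in MHB and exposed to test compound or vancomycin in triplicate at 37 °C. 20 μL samples taken at 0, 2, 4, 6, 8, 10, 12 and 24 h, serially diluted in PBS, and plated on TSA. Plates incubated 18–20 h at 37 °C, then viable CFU/mL counted. Data given as mean ± standard deviation.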

three VRSA strains = experiment: MIC against VRSA strains; type: cell-based; details: Staphylococcus aureus
S. aureus VRS4 (VRSA) [6] = experiment: MIC, broth microdilution; type: cell-based, Staphylococcus aureus; details: Staphylococcus aureus, VRSA
S. aureus USA500 (MRSA) [7] = experiment: MIC, broth microdilution; type: cell-based, Staphylococcus aureus; details: Staphylococcus aureus, MRSA|USA500
S. aureus USA500 (MRSA) [8] = experiment: MBC, plating onto TSA; type: cell-based, Staphylococcus aureus; details: Staphylococcus aureus, MRSA|USA500
S. aureus NRS119 (MRSA) [9] = experiment: MBC, plating onto TSA; type: cell-based, Staphylococcus aureus; details: Staphylococcus aureus, MRSA|NRS119
S. aureus NRS19 (VISA) [10] = experiment: MIC, broth microdilution; type: cell-based, Staphylococcus aureus; details: Staphylococcus aureus, NRS19|VISA
S. aureus USA 400 (MRSA) [11] = experiment: MBC, plating onto TSA; type: cell-based, Staphylococcus aureus; details: Staphylococcus aureus, MRSA|USA400
S. aureus USA300 (MRSA) [12] = experiment: MBC, plating onto TSA; type: cell-based, Staphylococcus aureus; details: Staphylococcus aureus, MRSA|USA300
S. aureus NRS19 (VISA) [13] = experiment: MBC, plating onto TSA; type: cell-based, Staphylococcus aureus; details: Staphylococcus aureus, NRS19|VISA
S. aureus NRS119 (MRSA) [14] = experiment: MIC, broth microdilution; type: cell-based, Staphylococcus aureus; details: Staphylococcus aureus, MRSA|NRS119
S. aureus VRS5 (VRSA) [15] = experiment: MBC, plating onto TSA; type: cell-based, Staphylococcus aureus; details: Staphylococcus aureus, VRSA
[16] = test system: methicillin-resistant Staphylococcus aureus (MRSA) ATCC 43300; experiment: MIC, broth microdilution; type: cell-based; details: Staphylococcus aureus, ATCC43300|MRSA
S. aureus NRS107 (MRSA) [17] = experiment: MBC, plating onto TSA; type: cell-based, Staphylococcus aureus; details: Staphylococcus aureus, MRSA|NRS107
S. aureus NRS37 (VISA) [18] = experiment: MIC, broth microdilution; type: cell-based, Staphylococcus aureus; details: Staphylococcus aureus, NRS37|VISA
[19] = test system: S. aureus ATCC 43300 (MRSA); experiment: MBC, plating onto TSA; type: cell-based, Staphylococcus aureus; details: Staphylococcus aureus, ATCC43300|MRSA
S. aureus NRS107 (MRSA) [20] = experiment: MIC, broth microdilution; type: cell-based, Staphylococcus aureus; details: Staphylococcus aureus, MRSA|NRS107
S. aureus NRS1 (VISA) [21] = experiment: MBC, plating onto TSA; type: cell-based, Staphylococcus aureus; details: Staphylococcus aureus, NRS1|VISA
S. aureus NRS37 (VISA) [22] = experiment: MBC, plating onto TSA; type: cell-based, Staphylococcus aureus; details: Staphylococcus aureus, NRS37|VISA
S. aureus USA300 (MRSA) [23] = experiment: MIC, broth microdilution; type: cell-based, Staphylococcus aureus; details: Staphylococcus aureus, MRSA|USA300
S. aureus VRS4 (VRSA) [24] = experiment: MBC, plating onto TSA; type: cell-based, Staphylococcus aureus; details: Staphylococcus aureus, VRSA
S. aureus NRS1 (VISA) [25] = experiment: MIC, broth microdilution; type: cell-based, Staphylococcus aureus; details: Staphylococcus aureus, NRS1|VISA
S. aureus USA 400 (MRSA) [26] = experiment: MIC, broth microdilution; type: cell-based, Staphylococcus aureus; details: Staphylococcus aureus, MRSA|USA400
[27] = human, microsomes, pH 7.4
[28] = test system: human embryonic kidney (HEK293) cell line; experiment: In vitro cytotoxicity, MTS assay; details: 40 μg/mL

MIC (S. aureus VRS5 (VRSA) [1]) [µg/mL]	MIC (S. aureus VRS1 (VRSA) [2]) [µg/mL]	MIC (S. aureus NRS194 (MRSA) [4]) [µg/mL]	MIC (S. aureus VRS4 (VRSA) [6]) [µg/mL]	MIC (S. aureus USA500 (MRSA) [7]) [µg/mL]	MIC (S. aureus NRS19 (VISA) [10]) [µg/mL]	MIC (S. aureus NRS119 (MRSA) [14]) [µg/mL]	MIC (S. aureus NRS37 (VISA) [18]) [µg/mL]	MIC (S. aureus NRS107 (MRSA) [20]) [µg/mL]	Structure (SMILES)	MBC (S. aureus NRS194 (MRSA) [3]) [µg/mL]	MBC (S. aureus VRS1 (VRSA) [5]) [µg/mL]	MBC (S. aureus USA500 (MRSA) [8]) [µg/mL]	MBC (S. aureus NRS119 (MRSA) [9]) [µg/mL]	MBC (S. aureus USA 400 (MRSA) [11]) [µg/mL]	MBC (S. aureus USA300 (MRSA) [12]) [µg/mL]	MBC (S. aureus NRS19 (VISA) [13]) [µg/mL]	MBC (S. aureus VRS5 (VRSA) [15]) [µg/mL]	MBC (S. aureus NRS107 (MRSA) [17]) [µg/mL]	MBC [19] [µg/mL]	MBC (S. aureus NRS1 (VISA) [21]) [µg/mL]	further results
									CC(=O)CC(c1ccccc1)c1c(O)c2ccccc2oc1=O (stereo not shown) [Warfarin]												NADPH-dependent CLint [27]: 0.0 µL/min/mg; NADPH-free CLint [27]: 0.0 µL/min/mg
3.2 (≈ 8.01 µM)	3.2 (≈ 8.01 µM)	1.6 (≈ 4 µM)	3.2 (≈ 8.01 µM)	1.6 (≈ 4 µM)	1.6 (≈ 4 µM)	1.6 (≈ 4 µM)	1.6 (≈ 4 µM)	1.6 (≈ 4 µM)	[H]/N=C(\N)NN=C(C)c1sc(-c2ccc(-c3cccc4ccccc34)cc2)nc1C [compound 25, (E)-2-(1-(4-Methyl-2-(4-(naphthalen-1-yl)phenyl)thiazol-5-yl)ethylidene)hydrazinecarboximidamide]	1.6 (≈ 4 µM)	3.2 (≈ 8.01 µM)	3.2 (≈ 8.01 µM)	1.6 (≈ 4 µM)	1.6 (≈ 4 µM)	1.6 (≈ 4 µM)	1.6 (≈ 4 µM)	3.2 (≈ 8.01 µM)	1.6 (≈ 4 µM)	1.6 (≈ 4 µM)	1.6 (≈ 4 µM)	MIC (two VISA isolates): 1.6 µg/mL (≈ 4 µM); toxicity to mammalian cells (MTS assay) [28]: not toxic; also recorded: improved toxicity profile; time to completely eradicate MRSA growth (MRSA USA300): 10 h; MIC ([16]; MRSA ATCC 43300): 1.6 µg/mL (≈ 4 µM); MBC (S. aureus NRS37 (VISA) [22]): 1.6 µg/mL (≈ 4 µM); MIC (S. aureus USA300 (MRSA) [23]): 1.6 µg/mL (≈ 4 µM); MBC (S. aureus VRS4 (VRSA) [24]): 3.2 µg/mL (≈ 8.01 µM); MIC (S. aureus NRS1 (VISA) [25]): 1.6 µg/mL (≈ 4 µM); MIC (S. aureus USA 400 (MRSA) [26]): 1.6 µg/mL (≈ 4 µM)
6.7 (≈ 16 µM)	6.7 (≈ 16 µM)	6.7 (≈ 16 µM)	6.7 (≈ 16 µM)	3.3 (≈ 7.9 µM)	3.3 (≈ 7.9 µM)	6.7 (≈ 16 µM)	3.3 (≈ 7.9 µM)	3.3 (≈ 7.9 µM)	[H]/N=C(\N)NN=C(C)c1sc(-c2ccc(-c3ccc(C(F)(F)F)cc3)cc2)nc1C [22c, (E)-2-(1-(4-Methyl-2-(4′-(trifluoromethyl)-[1,1′-biphenyl]-4-yl)thiazol-5-yl)ethylidene)hydrazinecarboximidamide]	13.3 (≈ 31.9 µM)	6.7 (≈ 16 µM)	3.3 (≈ 7.9 µM)	6.7 (≈ 16 µM)	13.3 (≈ 31.9 µM)	6.7 (≈ 16 µM)	3.3 (≈ 7.9 µM)	6.7 (≈ 16 µM)	6.7 (≈ 16 µM)	3.3 (≈ 7.9 µM)	3.3 (≈ 7.9 µM)	toxicity to mammalian cells (MTS assay) [28]: toxic; MIC (three VRSA strains): 6.7 µg/mL (≈ 16 µM); MIC ([16]; MRSA ATCC 43300): 3.3 µg/mL (≈ 7.9 µM); MBC (S. aureus NRS37 (VISA) [22]): 3.3 µg/mL (≈ 7.9 µM); MIC (S. aureus USA300 (MRSA) [23]): 6.7 µg/mL (≈ 16 µM); MBC (S. aureus VRS4 (VRSA) [24]): 6.7 µg/mL (≈ 16 µM); MIC (S. aureus NRS1 (VISA) [25]): 3.3 µg/mL (≈ 7.9 µM); MIC (S. aureus USA 400 (MRSA) [26]): 6.7 µg/mL (≈ 16 µM)

Structure (SMILES)	MIC (S. aureus VRS5 (VRSA) [1]) [µg/mL]	MIC (S. aureus VRS1 (VRSA) [2]) [µg/mL]	MIC (S. aureus NRS194 (MRSA) [4]) [µg/mL]	MIC (S. aureus VRS4 (VRSA) [6]) [µg/mL]	MIC (S. aureus USA500 (MRSA) [7]) [µg/mL]	MIC (S. aureus NRS19 (VISA) [10]) [µg/mL]	MIC (S. aureus NRS119 (MRSA) [14]) [µg/mL]	MIC (S. aureus NRS37 (VISA) [18]) [µg/mL]	MIC (S. aureus NRS107 (MRSA) [20]) [µg/mL]	MBC (S. aureus NRS194 (MRSA) [3]) [µg/mL]	MBC (S. aureus VRS1 (VRSA) [5]) [µg/mL]	MBC (S. aureus USA500 (MRSA) [8]) [µg/mL]	MBC (S. aureus NRS119 (MRSA) [9]) [µg/mL]	MBC (S. aureus USA 400 (MRSA) [11]) [µg/mL]	MBC (S. aureus USA300 (MRSA) [12]) [µg/mL]	MBC (S. aureus NRS19 (VISA) [13]) [µg/mL]	MBC (S. aureus VRS5 (VRSA) [15]) [µg/mL]	MBC (S. aureus NRS107 (MRSA) [17]) [µg/mL]	MBC [19] [µg/mL]	MBC (S. aureus NRS1 (VISA) [21]) [µg/mL]	further results
CN[C@H](CC(C)C)C(=O)N[C@H]1C(=O)N[C@@H](CC(N)=O)C(=O)N[C@H]2C(=O)N[C@H]3C(=O)N[C@H](C(=O)N[C@H](C(=O)O)c4cc(O)cc(O)c4-c4cc3ccc4O)[C@H](O)c3ccc(c(Cl)c3)Oc3cc2cc(c3O[C@@H]2O[C@H](CO)[C@@H](O)[C@H](O)[C@H]2O[C@H]2C[C@](C)(N)[C@H](O)[C@H](C)O2)Oc2ccc(cc2Cl)[C@H]1O [Vancomycin, reference compound]	> 190	> 190	0.7 (≈ 0.483 µM)	> 190	0.7 (≈ 0.483 µM)	< 1.5	< 1.5	3 (≈ 2.07 µM)	< 1.5	0.7 (≈ 0.483 µM)	> 190	0.7 (≈ 0.483 µM)	< 1.5	0.7 (≈ 0.483 µM)	0.7 (≈ 0.483 µM)	< 1.5	> 190	< 1.5	0.7 (≈ 0.483 µM)	3 (≈ 2.07 µM)	MIC (two VISA isolates): 3 µg/mL (≈ 2.07 µM); time to completely eradicate MRSA growth (MRSA USA300): 24 h; MIC (three VRSA strains): > 190 µg/mL; MIC [16]: 0.7 µg/mL (≈ 0.483 µM); MBC (S. aureus NRS37 (VISA) [22]): 3 µg/mL (≈ 2.07 µM); MIC (S. aureus USA300 (MRSA) [23]): 0.7 µg/mL (≈ 0.483 µM); MBC (S. aureus VRS4 (VRSA) [24]): > 190 µg/mL; MIC (S. aureus NRS1 (VISA) [25]): 3 µg/mL (≈ 2.07 µM); MIC (S. aureus USA 400 (MRSA) [26]): 0.7 µg/mL (≈ 0.483 µM)
